Converted amounts (≈) assume the structure as drawn. The source made the active and inactive calls. No cut-off for these calls is given here.
Assays:
Staphylococcus aureus [1] = test: Activity at Staphylococcus aureus wild-type GyrA
How it was run: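 Recombinant S. aureus gyrase (wild-type GyrA with His-tagged GyrB; 250 U per μg). SDS/proteinase K stop. Gel quantitation of linear cleavage product gave CC50, the mean of two or more assays.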

Staphylococcus aureus [2] = test: Antimicrobial activity against Staphylococcus aureus CB814 harboring fluoroquinolone-resistant gyrA S84L and parC S80F mutant genes by broth microdilution method; assay type: functional
How it was run: (§1)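 CLSI broth microdilution MIC in cation-adjusted Mueller-Hinton (MHII) broth supplemented with 0.002% (vol/vol) polysorbate 80, included to limit compound loss to plastic surfaces.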

Staphylococcus aureus [3] = test: Antimicrobial activity against Staphylococcus aureus CB1333 harboring rpoB H481Y, parC S80F and parE L517F mutant genes selected after 0.8 ug/ml drug exposure by broth microdilution method; assay type: functional
[4] = system: DNA gyrase subunit A (Staphylococcus aureus), P20831 [S84L]; test: Activity at Staphylococcus aureus wild-type GyrA S84L mutant
Staphylococcus aureus [5] = test: Antimicrobial activity against Staphylococcus aureus CB370 harboring rifampin-resistant rpoB H481Y mutant gene by broth microdilution method; assay type: functional; how it was run: as §1
Staphylococcus aureus [6] = test: Antimicrobial activity against Staphylococcus aureus CB1952 harboring rpoB S486L, gyrA […], gyrA E88Q, gyrA G532S, parC S80F, parC E84L mutant genes selected after CBR-2092 exposure for 21 days by agar dilution method; assay type: functional; conditions: CB1952, 504 h
How it was run: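 CLSI agar dilution MIC on MHII base medium against strains from multistep passage (up to 20–21 days) of parents with preexisting rifamycin and/or quinolone resistance.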

Staphylococcus aureus [7] = test: Antimicrobial activity against rifampin-sensitive Staphylococcus aureus CB190 harboring rpoB Q468K mutant gene by broth microdilution method; assay type: functional; how it was run: as §1
Staphylococcus aureus [8] = test: Antimicrobial activity against Staphylococcus aureus CB370 harboring rpoB H481Y mutant gene by agar dilution method; assay type: functional
How it was run: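 CLSI agar dilution MIC with cation-adjusted Mueller-Hinton (MHII) agar as the base medium.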

Staphylococcus aureus [9] = test: Antimicrobial activity against Staphylococcus aureus CB1884 harboring rpoB R484H mutant gene, L520 deficient gyrA gene, gyrA S84L mutant gene, R236 duplicated par C gene and parC H103Y mutant gene by agar dilution method; assay type: functional
How it was run: (§2)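 CLSI agar dilution MIC on MHII base medium against stepwise-passage isolates; passage was in MHII broth without polysorbate 80, daily at 37°C.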

Staphylococcus aureus [10] = test: Antimicrobial activity against wild-type Staphylococcus aureus CB190 by broth microdilution method; assay type: functional; how it was run: as §1
Staphylococcus aureus [11] = test: Antimicrobial activity against Staphylococcus aureus CB1882 harboring rpoB R484H mutant gene, L520 deficient gyrA gene and R236 duplicated parC gene by agar dilution method; assay type: functional; how it was run: as §2
Staphylococcus aureus [12] = test: Inhibition of RNA synthesis in Staphylococcus aureus CB190 assessed as decrease in [5,6-3H]uridine incorporation at 0.5 ug/ml; assay type: functional, organism-based
Staphylococcus aureus [13] = test: Antimicrobial activity against rifampin-sensitive Staphylococcus aureus CB190 by broth microdilution method; assay type: functional; how it was run: as §1
Staphylococcus aureus [14] = test: Antimicrobial activity against Staphylococcus aureus CB1882 harboring rpoB R484H mutant gene, L520 deficient gyrA gene and R236 duplicated parC gene by broth microdilution method; assay type: functional
How it was run: (§3)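 CLSI broth microdilution MIC in MHII broth with 0.002% (vol/vol) polysorbate 80. Isolates came from daily stepwise broth passage at sub-MIC drug (MHII without polysorbate 80, 10^6 CFU/ml inoculum, 20–24 h shaking at 37°C), were purified drug-free, and were sequenced at target loci.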

Staphylococcus aureus [15] = test: Antimicrobial activity against Staphylococcus aureus CB1884 by broth microdilution method; assay type: functional; how it was run: as §3
Staphylococcus aureus [16] = test: Antimicrobial activity against Staphylococcus aureus CB1327 harboring rpoB H481Y and gyrA S84L mutant genes selected after 0.2 ug/ml drug exposure by broth microdilution method; assay type: functional
How it was run: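 CLSI broth microdilution MIC in cation-adjusted Mueller-Hinton (MHII) broth with 0.002% (vol/vol) polysorbate 80. Single-step mutants were selected on agar […], purified by drug-free passage, their phenotype re-verified, and resistance loci sequenced.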

Staphylococcus aureus [17] = test: Antimicrobial activity against Staphylococcus aureus CB815 harboring rpoB H481Y, gyrA S84L and parC S80F mutant genes by broth microdilution method
Staphylococcus aureus [18] = test: Antimicrobial activity against Staphylococcus aureus CB1881 harboring rpoB R484H mutant gene and L520 deficient gyrA gene by broth microdilution method; assay type: functional; how it was run: as §3
Staphylococcus aureus [19] = test: Inhibition of protein synthesis in Staphylococcus aureus CB190 assessed as decrease in L-[3,4,5-3H]leucine incorporation at 0.5 ug/ml; assay type: functional, organism-based
Staphylococcus aureus [20] = test: Antimicrobial activity against Staphylococcus aureus CB1883 harboring rpoB R484H mutant gene, L520 deficient gyrA gene, gyrA S84L mutant gene and R236 duplicated par C gene; assay type: functional
Staphylococcus aureus [21] = test: Inhibition of RNA synthesis in rifamycin-resistant Staphylococcus aureus CB370 harboring rpoB H481Y mutant gene assessed as decrease in [5,6-3H]uridine incorporation at 0.5 ug/ml; assay type: functional, organism-based
How it was run: (§4)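 Macromolecular synthesis time course in S. aureus, measuring incorporation of [methyl-3H]thymidine (DNA), [5,6-3H]uridine (RNA) or [2,3-3H]D-alanine (cell wall). At each time point, incorporation is expressed as percent of the DMSO-treated control culture. Incorporation at time zero is set to 100%.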

Staphylococcus aureus [22] = test: Inhibition of protein synthesis in rifamycin-resistant Staphylococcus aureus CB370 harboring rpoB H481Y mutant gene assessed as decrease in L-[3,4,5-3H]leucine incorporation at 0.5 ug/ml; assay type: functional, organism-based
How it was run: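 Time-course radiolabel incorporation in S. aureus cultures with test agent. Precursors: [methyl-3H]thymidine (DNA), [5,6-3H]uridine (RNA), L-[3,4,5-3H]leucine (protein), [2,3-3H]D-alanine (cell wall). At each time point, incorporation with agent is expressed relative to the DMSO-treated control culture as percent incorporation. Time-zero incorporation is set to 100%.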

Staphylococcus aureus [23] = test: Inhibition of DNA synthesis in quinolone-resistant Staphylococcus aureus CB814 harboring gyrA S84L and parC S80F mutant genes assessed as decrease in [methyl-3H]thymidine incorporation at 0.5 ug/ml; assay type: functional, organism-based; how it was run: as §4
Staphylococcus aureus [24] = test: Antimicrobial activity against Staphylococcus aureus CB1875 harboring gyrA […], parC R298K mutant genes and LNVIKEE461 inserted parC gene by broth microdilution method; assay type: functional; how it was run: as §3
Staphylococcus aureus [25] = test: Antimicrobial activity against Staphylococcus aureus CB1884 harboring rpoB R484H mutant gene, L520 deficient gyrA gene, gyrA S84L mutant gene, R236 duplicated par C gene and parC H103Y mutant gene; assay type: functional
Staphylococcus aureus [26] = test: Antimicrobial activity against rifampin-sensitive Staphylococcus aureus CB190 harboring rpoB H472 mutant gene by broth microdilution method; assay type: functional; how it was run: as §1
Staphylococcus aureus [27] = test: Antimicrobial activity against Staphylococcus aureus CB1884 by agar dilution method; assay type: functional; how it was run: as §2
Staphylococcus aureus [28] = test: Antimicrobial activity against rifampin-sensitive Staphylococcus aureus CB190 harboring rpoB Q468L mutant gene by broth microdilution method; assay type: functional; how it was run: as §1
Staphylococcus aureus [29] = test: Antimicrobial activity against Staphylococcus aureus CB1353 harboring rpoB H481Y, parC S80F, parE V458G and gyrA S84L mutant genes selected after 0.53 ug/ml drug exposure by broth microdilution method; assay type: functional

CO[C@H]1/C=C/O[C@@]2(C)Oc3c(C)c(O)c4c(O)c(c(/C=N/N5CCC(N(C)C6([C@@H]7CCN(c8c(F)cn9c(=O)c(C(=O)O)cc(C%10CC%10)c9c8C)C7)CC6)CC5)c(O)c4c3C2=O)NC(=O)/C(C)=C\C=C\[C@H](C)[C@H](O)[C@@H](C)[C@@H](O)[C@@H](C)[C@H](OC(C)=O)[C@@H]1C
CC50 (Staphylococcus aureus [1]): 1500 nM | MIC (Staphylococcus aureus [2]): 0.015 µg/mL (≈ 0.0124 µM) | MIC (Staphylococcus aureus [3]): 16 µg/mL (≈ 13.3 µM) | CC50 [4]: > 150000 nM | MIC (Staphylococcus aureus [5]): 0.12 µg/mL (≈ 0.0996 µM) | MIC (Staphylococcus aureus [6]): 4 µg/mL (≈ 3.32 µM) | MIC (Staphylococcus aureus [7]): 0.5 µg/mL (≈ 0.415 µM) | MIC (Staphylococcus aureus [8]): 0.03 µg/mL (≈ 0.0249 µM) | MIC (Staphylococcus aureus [9]): 4 µg/mL (≈ 3.32 µM) | MIC (Staphylococcus aureus [10]): 0.015 µg/mL (≈ 0.0124 µM) | MIC (Staphylococcus aureus [11]): 0.5 µg/mL (≈ 0.415 µM) | Activity (Staphylococcus aureus [12]): Active | MIC (Staphylococcus aureus [13]): 0.015 µg/mL (≈ 0.0124 µM) | MIC (Staphylococcus aureus [14]): 1 µg/mL (≈ 0.83 µM) | MIC (Staphylococcus aureus [15]): 64 µg/mL (≈ 53.1 µM) | MIC (Staphylococcus aureus [16]): 0.5 µg/mL (≈ 0.415 µM) | MIC (Staphylococcus aureus [17]): 2 µg/mL (≈ 1.66 µM) | MIC (Staphylococcus aureus [18]): 0.5 µg/mL (≈ 0.415 µM) | Activity (Staphylococcus aureus [19]): Active | Time (Staphylococcus aureus [20]): 47 min | Activity (Staphylococcus aureus [21]): Active | Activity (Staphylococcus aureus [22]): Active | Activity (Staphylococcus aureus [23]): Active | MIC (Staphylococcus aureus [24]): 0.008 µg/mL (≈ 0.00664 µM) | Time (Staphylococcus aureus [25]): 65 min | MIC (Staphylococcus aureus [26]): 0.12 µg/mL (≈ 0.0996 µM) | MIC (Staphylococcus aureus [27]): 4 µg/mL (≈ 3.32 µM) | MIC (Staphylococcus aureus [28]): 0.25 µg/mL (≈ 0.207 µM) | MIC (Staphylococcus aureus [29]): 16 µg/mL (≈ 13.3 µM)
